From PubChem BioAssay
Results filed as inconclusive are left out.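 The calls were made as follows, unless noted: active = cell viability at or below a set limit in both duplicate runs, the limit being the all-compound median minus 4 SD (cut at about 23% in these data, passing the limit was not always enough); inconclusive = no clear call, values can overlap the other calls; inactive = the rest.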

What was measured:
[1] = S. cerevisiae growth inhibition in permissive medium (OD615), pilot counter-assay for S. cerevisiae lifespan shortening project, permissive growth control (AID 705;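 active = growth inhibition above 25% in both replicates, a cutoff set 3 SD above the mean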); conditions: OD615, 24 h, at 10 µM, stronger effect = higher value
Outline: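 System: S. cerevisiae with engineered DeaD lifespan system / Measured by: absorbance (optical density) at 615 nm / Read-out: reduction in yeast growth (OD615) / Times: 4 h cell pre-growth, 24 h exposure at 30 °C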

[2] = S. cerevisiae growth inhibition in restrictive medium, OD615, pilot screen, restrictive growth control, yeast lifespan reduction project (AID 706;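 active = growth inhibition above a set limit, 3 SD over mean compound inhibition, in both replicates, cut at about 43% in these data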;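 also: modified DeaD lifespan yeast strain shifted to restrictive glucose medium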); conditions: OD615, 48 h, at 10 µM, stronger effect = higher value
Outline: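 System: Engineered S. cerevisiae DeaD strain | Buffer or medium: Glucose-based CSMM-D restrictive medium | Schedule: 4 h pre-incubation, 48 h exposure at 30 °C | Technique: Optical density at 615 nm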

[3] = doxorubicin toxicity protection in MRP-1 cells – H69AR cells, CellTiter-Glo, duplicate, MRP-1 activator project, pilot screen (AID 807;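 active = viability increase at or above a cutoff of the median across tested compounds plus 3 SD, cut at about 8.5% in these data, passing the limit was not always enough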;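 also: compound pretreatment 18-22 h then 72 h combined with doxorubicin; 0% = doxorubicin alone and 100% = vehicle without doxorubicin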); conditions: H69AR viability with doxorubicin, CellTiter-Glo luminescence; at 10 µM; stronger effect = higher value
[4] = viability of HCT116 without oncogenic beta-catenin – human colon tumor cells, pilot screen (AID 823); conditions: HCT116 beta-catenin knockout viability, CellTiter-Glo, 60 h; at 10 µM; stronger effect = lower value;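 also: 0% = wells killed by 20 µM Hyamine and 100% = untreated DMSO cell wells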
[5] = RAM pathway blockade in budding yeast – dse1pr::URA3 reporter, 5-FOA selection, pilot screen (AID 869;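 active = inhibition over a set limit, the all-compound mean plus 3 SD, in both replicate runs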;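 also: 0% = DMSO wells with no growth and 100% = 10 µM 1-NA-PP1 with full growth; RAM network block rescues cells from 5-FOA so hits raise OD615 growth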); conditions: S. cerevisiae dse1pr::URA3 5-FOA growth, OD615, 2 d; at 10 µM; stronger effect = higher value; strain carries analog-sensitive mutant Cbk1 kinase
[6] = RAM signaling pathway blockade in yeast – S. cerevisiae, Pdr1DBD-CYC8 efflux-inhibited sensitized strain, primary screen (AID 1298;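 active = RAM network inhibition above 8.4% in each of two replicates, 3 SD over the compound average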;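 also: 0% = DMSO untreated cells without growth and 100% = 10 µM 1-NA-PP1 full growth; higher means more yeast growth rescued from 5-FOA killing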); conditions: S. cerevisiae cbk1-as DSE1-URA3 strain, 5-FOA growth OD615, 2 d; at 50 µM; stronger effect = higher value

CCOC(=O)N1CCN(c2nc(SC)nc3sc4c(c23)CC(C)(C)OC4)CC1
inactive: growth inhibition [1] 2.38% | growth inhibition [2] -0.985% | viability increase [3] -5.82% | viability [4] 87.5% | inhibition [5] 0.54% | RAM network inhibition [6] 9.5%

S=c1nc(-c2ccccc2)n(CCN2CCOCC2)c2c1CCCC2
inactive: growth inhibition [1] -2.79% | growth inhibition [2] 19.1% | viability increase [3] -4.18% | viability [4] 92.6% | inhibition [5] 1.71% | RAM network inhibition [6] 6.76%

CCCCNC(=O)c1ccc(NC(=O)C2CCCO2)cc1 (centres undefined)
inactive: growth inhibition [1] -3.29% | growth inhibition [2] -3.53% | viability increase [3] -0.44% | viability [4] 96.5% | inhibition [5] 1.81% | RAM network inhibition [6] 3.01%

Cc1ccc(-c2nc(=S)c3c(n2Cc2ccco2)CC(C)(C)OC3)cc1
inactive: growth inhibition [1] -13.2% | growth inhibition [2] 2.99% | viability increase [3] -2.16% | viability [4] 69.2% | inhibition [5] -0.945% | RAM network inhibition [6] 3.44%

CS(=O)(=O)c1nc(-c2cccs2)cc(C(F)(F)F)n1
inactive: growth inhibition [1] -22.6% | growth inhibition [2] 1.86% | viability increase [3] -8.04% | viability [4] 53.4% | inhibition [5] 2.05% | RAM network inhibition [6] -0.11%

COC(=O)c1ccc(NCC(=O)c2ccccc2)cc1
inactive: growth inhibition [1] -7.25% | growth inhibition [2] -4.05% | viability increase [3] -4.87% | viability [4] 99.3% | inhibition [5] 1.83% | RAM network inhibition [6] 3.96%

CCOC(=O)/C=c1\sc2n(c1=O)CCN=2
inactive: growth inhibition [1] -0.765% | growth inhibition [2] -2% | viability increase [3] -3.32% | viability [4] 91.9% | inhibition [5] 1.44% | RAM network inhibition [6] 2.73%

COc1ccc2c(c1)-c1nc(NC(=O)c3cccs3)sc1CC2
inactive: growth inhibition [1] -13.6% | growth inhibition [2] -12.2% | viability increase [3] -1.82% | viability [4] 33.6% | inhibition [5] 3.16% | RAM network inhibition [6] 1.99%

CN1CCc2c(sc3nc(SCC(=O)N4CCOCC4)nc(N)c23)C1
inactive: growth inhibition [1] -4.38% | growth inhibition [2] 0.52% | viability increase [3] -4.4% | viability [4] 95.1% | inhibition [5] 0.215% | RAM network inhibition [6] 5.05%

Cc1ccc(-c2nc(S(=O)(=O)c3ccc(F)cc3)c(SCC(=O)NCC3CCCO3)o2)cc1 (centres undefined)
inactive: growth inhibition [1] -6.27% | growth inhibition [2] 1.93% | viability increase [3] -6.02% | viability [4] 93.6% | inhibition [5] 0.14% | RAM network inhibition [6] 0.57%

CCOC(=O)C1CCCN(C(=O)CNC(=O)Cn2ccc3ccccc3c2=O)C1 (centres undefined)
inactive: growth inhibition [1] -6.4% | growth inhibition [2] -0.325% | viability increase [3] -4.65% | viability [4] 104% | inhibition [5] 0.875% | RAM network inhibition [6] 4.63%

COCCn1c(=O)[nH]c2cc(C(=O)NCCN3CCN(c4ccccc4F)CC3)ccc2c1=O
inactive: growth inhibition [1] 0.575% | growth inhibition [2] 4.3% | viability increase [3] -1.27% | viability [4] 94.3% | inhibition [5] 1.31% | RAM network inhibition [6] 9.5%

CCOc1ccccc1NC(=O)CSc1nnc(-c2cnccn2)n1C
inactive: growth inhibition [1] -24.8% | growth inhibition [2] -1.53% | viability increase [3] -3.17% | viability [4] 91.8% | inhibition [5] 3.12% | RAM network inhibition [6] 5.04%

CNC(=O)c1ccc(-c2sc3nc(N4CCOCC4)c4c(c3c2N)CCCC4)o1
inactive: growth inhibition [1] 0.875% | growth inhibition [2] 17.2% | viability increase [3] -7.88% | viability [4] 39.6% | inhibition [5] -0.54% | RAM network inhibition [6] 5.11%

CCC1(C)Cc2c(sc3c2c2ncnn2c2nnc(SCC(=O)NCc4ccco4)n32)CO1 (centres undefined)
inactive: growth inhibition [1] -19.2% | growth inhibition [2] -5.88% | viability increase [3] -7.33% | viability [4] 58.1% | inhibition [5] 0.815% | RAM network inhibition [6] 1.87%

CC(C)(C)NS(=O)(=O)c1ccc(OCC(=O)Nc2ccc3c(c2)OCCO3)cc1
inactive: growth inhibition [1] -11.5% | growth inhibition [2] -8.28% | viability increase [3] -0.9% | viability [4] 102% | inhibition [5] 2.62% | RAM network inhibition [6] 7.73%

CC(=O)Nc1ccc(S(=O)(=O)N2CCC(c3nc4ccc(C)cc4[nH]3)CC2)cc1
inactive: growth inhibition [1] -24.1% | growth inhibition [2] 2.08% | viability increase [3] -3.15% | viability [4] 51.2% | inhibition [5] 1.47% | RAM network inhibition [6] 9.15%

O=C(Nc1ccc2c(c1)OCCO2)c1ccc(NC(=O)C2CCCO2)cc1 (centres undefined)
inactive: growth inhibition [1] -10.9% | growth inhibition [2] -3.79% | viability increase [3] -0.87% | viability [4] 72.7% | inhibition [5] 2.04% | RAM network inhibition [6] 3.27%

c1nc(NCCN2CCOCC2)c2sc3nc(N4CCOCC4)c4c(c3c2n1)CCC4
inactive: growth inhibition [1] -7.6% | growth inhibition [2] 6.11% | viability increase [3] -6.1% | viability [4] 84.8% | inhibition [5] 2.26% | RAM network inhibition [6] 8.21%

Cc1cc(NC(=O)Cn2c(=O)n(Cc3ccccc3)c(=O)c3ccccc32)no1
inactive: growth inhibition [1] -5.91% | growth inhibition [2] -24.7% | viability increase [3] -5.98% | viability [4] 51.5% | inhibition [5] 1.32% | RAM network inhibition [6] 6.47%

CCC1CCCCN1C(=O)CSc1nc2c([nH]c3ccccc32)c(=O)n1C (centres undefined)
inactive: growth inhibition [1] -5.5% | growth inhibition [2] -4.4% | viability increase [3] -8.15% | viability [4] 55.7% | inhibition [5] 1.36% | RAM network inhibition [6] 3.27%

COc1ccc(NC2=NCC(=O)N2c2ccccc2)c(OC)c1
inactive: growth inhibition [1] -19.2% | growth inhibition [2] -5.42% | viability increase [3] -0.89% | viability [4] 91.5% | inhibition [5] 1.15% | RAM network inhibition [6] 5.45%

CN1CCCCc2c1[nH]c1ccccc1c2=O
inactive: growth inhibition [1] 8.28% | growth inhibition [2] 2.2% | viability increase [3] -3.35% | viability [4] 95.8% | inhibition [5] 0.42% | RAM network inhibition [6] -1.45%

CC(C)N(C(=O)C1CC(=O)OC12CCCCC2)C(C)C (centres undefined)
inactive: growth inhibition [1] 1.46% | growth inhibition [2] 3.32% | viability increase [3] -0.41% | viability [4] 99.1% | inhibition [5] 1.32% | RAM network inhibition [6] 0.1%

COc1ccc(C(=O)Nc2ccccc2-c2nnn(CC(=O)NCc3ccco3)n2)cc1
inactive: growth inhibition [1] -1.97% | growth inhibition [2] 10% | viability increase [3] -2.04% | viability [4] 78% | inhibition [5] 4.12% | RAM network inhibition [6] 7.41%

CN1CCc2c(sc3c2c(=O)n(-c2ccc(Cl)cc2)c2nncn32)C1
inactive: growth inhibition [1] -12.1% | growth inhibition [2] 7.29% | viability increase [3] 0.1% | viability [4] 92.1% | inhibition [5] 1.45% | RAM network inhibition [6] 2.09%

O=C(NCc1cccs1)C1CCCN(S(=O)(=O)c2ccc3c(c2)OCO3)C1 (centres undefined)
inactive: growth inhibition [1] -20.3% | growth inhibition [2] -1.21% | viability increase [3] -3.16% | viability [4] 90.8% | inhibition [5] 1.46% | RAM network inhibition [6] 3.17%

Cn1c(=O)[nH]c(=O)c2c1nc(Sc1ncccn1)n2CCCc1ccccc1
inactive: growth inhibition [1] -10.3% | growth inhibition [2] -9.67% | viability increase [3] -4.15% | viability [4] 97% | inhibition [5] 1.43% | RAM network inhibition [6] 7.26%

CC(NC(=O)C(C)(C)C)c1nc2ccccc2n1C (centres undefined)
inactive: growth inhibition [1] 5.72% | growth inhibition [2] 5.71% | viability increase [3] -3.14% | viability [4] 95.1% | inhibition [5] 0.63% | RAM network inhibition [6] 3.17%

O=C(CS(=O)(=O)c1cn(Cc2cccc(F)c2)c2ccccc12)N1CCCCC1
inactive: growth inhibition [1] -12.9% | growth inhibition [2] -2.79% | viability increase [3] -3.96% | viability [4] 73.2% | inhibition [5] 2.04% | RAM network inhibition [6] 3.64%

CCN1C(=S)SC(=O)C1=C1C=C(C)OC(C)=C1
inactive: growth inhibition [1] -11% | growth inhibition [2] 14.9% | viability increase [3] -3.02% | viability [4] 91.9% | inhibition [5] 2.55% | RAM network inhibition [6] 5.1%

COc1ccc(CC(=O)Nc2cc(C)c3c(=O)oc4ccccc4c3n2)cc1
inactive: growth inhibition [1] -2.25% | growth inhibition [2] 1.88% | viability increase [3] -4.14% | viability [4] 75.3% | inhibition [5] 4.06% | RAM network inhibition [6] 7.11%

CCOc1ccc(N(CC(=O)NC2CCCCCC2)S(=O)(=O)c2c(C)noc2C)cc1
inactive: growth inhibition [1] -4.29% | growth inhibition [2] -1.42% | viability increase [3] -6.44% | viability [4] 44.8% | inhibition [5] 3.02% | RAM network inhibition [6] 5.55%

CC1CCN(CCNC(=O)c2ccc(NC(=O)C3CCCO3)cc2)CC1 (centres undefined)
inactive: growth inhibition [1] -16.1% | growth inhibition [2] -2.63% | viability increase [3] -1.69% | viability [4] 103% | inhibition [5] 1.95% | RAM network inhibition [6] 3.74%

COc1ccc(-c2cc3ccccc3n2CC(O)Cn2nc(C)cc2C)cc1 (centres undefined)
inactive: growth inhibition [1] -6.15% | growth inhibition [2] 12.6% | viability increase [3] -4.13% | viability [4] 69.5% | inhibition [5] 0.2% | RAM network inhibition [6] 7.69%

OCC1(c2cc(C(F)(F)F)n[nH]2)CCCCC1
inactive: growth inhibition [1] 5.65% | growth inhibition [2] -0.23% | viability increase [3] -2.12% | viability [4] 91.4% | inhibition [5] 1.2% | RAM network inhibition [6] -0.68%

COCCCNC(=O)c1cc2c(=O)n(C)c3ccccc3c2n1C
inactive: growth inhibition [1] -7.96% | growth inhibition [2] -5.92% | viability increase [3] -7.13% | viability [4] 36.5% | inhibition [5] 0.345% | RAM network inhibition [6] 4.4%

O=C(OCC(=O)N1CCN(C(=O)c2ccco2)CC1)C1=COCCO1
inactive: growth inhibition [1] -9.26% | growth inhibition [2] -5.99% | viability increase [3] -3.83% | viability [4] 105% | inhibition [5] 2.21% | RAM network inhibition [6] 3.69%

CCN(CC)C(=O)CSc1nnc(-c2ccccc2)n1N
inactive: growth inhibition [1] 3.57% | growth inhibition [2] -0.035% | viability increase [3] -2.74% | viability [4] 93.3% | inhibition [5] 0.76% | RAM network inhibition [6] -0.62%
